According to ChEMBL document CHEMBL4038344, “Novel Diarylurea Based Allosteric Modulators of the Cannabinoid CB1 Receptor: Evaluation of Importance of 6-Pyrrolidinylpyridinyl Substitution” (J Med Chem, 2017):
pIC50: −log10 of the molar value. Calls of active or inactive are those of the source. The rule behind the calls is not given here.

Experiments:
Cannabinoid receptor 2 [1] = target: T1, Cannabinoid receptor 2 (Homo sapiens, UniProt P34972); experiment: Agonist activity at human CB2 receptor expressed in CHO cells co-expressing Galpha16 assessed as increase in calcium mobilization at 10 uM measured at 1 sec interval for 90 secs by calcium-5 dye based FLIPR assay relative to CP55,940; type: functional, cell-based
T1 sequence (P34972 whole entry): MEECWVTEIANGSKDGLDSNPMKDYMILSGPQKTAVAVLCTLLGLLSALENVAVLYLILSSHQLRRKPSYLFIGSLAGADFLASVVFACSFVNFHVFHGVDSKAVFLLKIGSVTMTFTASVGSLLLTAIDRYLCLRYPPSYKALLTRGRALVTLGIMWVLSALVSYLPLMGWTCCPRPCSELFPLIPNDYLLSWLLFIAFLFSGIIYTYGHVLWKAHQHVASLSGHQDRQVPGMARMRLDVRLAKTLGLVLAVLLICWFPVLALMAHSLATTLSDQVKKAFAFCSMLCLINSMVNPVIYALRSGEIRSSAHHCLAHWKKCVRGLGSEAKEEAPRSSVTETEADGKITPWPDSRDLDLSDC
Method in brief: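 CB2 agonist screen in stable human CB2-CHO-RD-HGA16 cells. Cells were Calcium 5 dye-loaded for 45 min at 37 °C in HBSS/HEPES/probenecid buffer, pH 7.4, and pretreated with vehicle. FLIPR Tetra then added compound at a single concentration. Fluorescence (485/525 nm) was expressed as % of CP55,940 Emax.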

Cannabinoid receptor 1 [2] = target: T2, Cannabinoid receptor 1 (Homo sapiens, UniProt P21554); experiment: Agonist activity at human CB1 receptor expressed in CHO cells co-expressing Galpha16 assessed as increase in calcium mobilization at 10 uM measured at 1 sec interval for 90 secs by calcium-5 dye based FLIPR assay relative to CP55,940; type: cell-based; conditions: 0.025 h
T2 sequence (P21554 whole entry): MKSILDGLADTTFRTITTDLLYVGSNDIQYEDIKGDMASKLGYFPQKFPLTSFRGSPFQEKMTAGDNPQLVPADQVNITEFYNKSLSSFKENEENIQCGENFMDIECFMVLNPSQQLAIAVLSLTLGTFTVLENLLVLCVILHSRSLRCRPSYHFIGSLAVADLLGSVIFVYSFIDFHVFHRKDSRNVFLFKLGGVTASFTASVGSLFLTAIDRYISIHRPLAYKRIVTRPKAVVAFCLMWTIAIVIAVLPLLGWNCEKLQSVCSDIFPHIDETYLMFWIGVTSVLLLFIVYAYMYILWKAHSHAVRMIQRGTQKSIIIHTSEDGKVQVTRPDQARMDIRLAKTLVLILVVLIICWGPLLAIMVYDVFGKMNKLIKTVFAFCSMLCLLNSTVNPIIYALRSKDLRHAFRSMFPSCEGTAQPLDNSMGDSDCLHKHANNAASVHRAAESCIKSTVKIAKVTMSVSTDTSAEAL

Cannabinoid receptor 2 [3] = target: T1, Cannabinoid receptor 2; experiment: (§1) Antagonist activity at human CB2 receptor expressed in CHO cells co-expressing Galpha16 assessed as inhibition of CP55,940-induced calcium mobilization preincubated for 15 mins followed by CP55,490 addition measured at 1 sec interval for 90 secs by calcium-5 dye based FLIPR assay; type: functional, cell-based
Cannabinoid receptor 2 [4] = target: T1, Cannabinoid receptor 2; experiment: as §1, with “mobilization at 10 uM” for “mobilization”, “assay relative to CP55,940” for “assay”; type: functional, cell-based
Liver [5] = experiment: (§2) Half life in rat liver microsomes in presence of NADPH by LC-MS/MS analysis; type: ADME, microsome; conditions: microsomes
Method in brief: (§3)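 Compound was incubated at 37 °C with rat liver microsomes (0.5 mg/mL protein) in 100 mM potassium phosphate, pH 7.4, with 1 mM NADPH. Samples were taken at 0, 5, 15, 30 and 45 min and quenched 1:1 with ice-cold stop solution containing labetalol. Half-life and clearance are mean ± SD of two independent experiments.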

Cannabinoid receptor 1 [6] = target: T2, Cannabinoid receptor 1; experiment: PAM antagonist activity at human CB1 receptor expressed in CHO cells co-expressing Galpha16 assessed as inhibition of CP55,940-induced calcium mobilization up to 100 nM preincubated for 15 mins followed by CP55,490 addition measured at 1 sec interval for 90 secs by calcium-5 dye based FLIPR assay; type: functional, cell-based
[7] = target: Cannabinoid receptor 1 (Mus musculus) (UniProt P47746); experiment: PAM antagonist activity at CB1 receptor in CD-1 mouse cerebellar membranes assessed as inhibition of CP55,940-induced [35S]GTPgammaS binding after 60 mins; conditions: Cerebellum, Membrane
Chain of Cannabinoid receptor 1 (Mus musculus) (P47746 whole entry, looked up): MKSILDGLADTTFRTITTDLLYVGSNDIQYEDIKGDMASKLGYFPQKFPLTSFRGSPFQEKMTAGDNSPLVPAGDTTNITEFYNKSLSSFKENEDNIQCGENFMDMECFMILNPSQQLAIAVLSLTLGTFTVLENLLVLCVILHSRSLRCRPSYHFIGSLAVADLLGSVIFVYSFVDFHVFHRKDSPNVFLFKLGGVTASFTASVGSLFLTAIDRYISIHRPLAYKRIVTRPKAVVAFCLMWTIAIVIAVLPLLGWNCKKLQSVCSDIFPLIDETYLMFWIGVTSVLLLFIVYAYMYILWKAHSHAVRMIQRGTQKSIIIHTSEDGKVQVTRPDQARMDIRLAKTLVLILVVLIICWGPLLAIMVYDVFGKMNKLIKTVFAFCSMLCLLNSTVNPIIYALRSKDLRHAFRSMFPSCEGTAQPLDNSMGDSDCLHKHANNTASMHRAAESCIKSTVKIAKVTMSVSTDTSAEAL

[8] = target: Cannabinoid receptor 1 (Mus musculus) (UniProt P47746); experiment: PAM antagonist activity at CB1 receptor in CD-1 mouse cerebellar membranes assessed as increase in [3H]CP55,940 binding after 90 mins relative to control; set-up: scale not given: the % may be the effect or the level left; conditions: Cerebellum, Membrane
Rattus norvegicus [9] = experiment: Reduction in cocaine-induced reinstatement of cocaine seeking behavior in Sprague-Dawley rat at 10 mg/kg pretreated for 10 mins followed by cocaine treatment on day following last extinction session; type: functional, organism-based
Method in brief: (§4)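 Adult male Sprague-Dawley rats (280-300 g) with jugular catheters self-administered cocaine (0.75 mg/kg/infusion, FR1 rising to FR5) in 2-hr daily sessions for 14 days, followed by extinction. On the day after the last extinction session, compound was given 10 min before a cocaine prime (10 mg/kg i.p.). Active lever presses were counted over the 2-hr reinstatement session.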

Liver [10] = experiment: Clearance in rat liver microsomes in presence of NADPH by LC-MS/MS analysis; type: ADME, microsome; method in brief: as §3
[11] = as §2; type: ADME, microsome; conditions: liver microsomes; method in brief: as §3
Cannabinoid receptor 1 [12] = target: Cannabinoid receptor 1 (Rattus norvegicus, UniProt P20272); experiment: Allosteric modulation of CB1 receptor in rat cerebellar membranes assessed as inhibition of CP55,940-induced [35S]GTPgammaS binding; type: functional, cell membranes, Cerebellum, Membrane
Chain of Cannabinoid receptor 1 (Rattus norvegicus, UniProt P20272) (P20272 whole entry): as the sequence (P47746 whole entry, looked up) above, with D95E counted along it

Rattus norvegicus [13] = experiment: Reduction in cocaine-induced reinstatement of cocaine seeking behavior in Sprague-Dawley rat at 30 mg/kg pretreated for 10 mins followed by cocaine treatment on day following last extinction session; type: functional, organism-based; method in brief: as §4
Cannabinoid receptor 1 [14] = target: Cannabinoid receptor 1 (Mus musculus, UniProt P47746); experiment: Allosteric modulation of CB1 receptor in CD-1 mouse cerebellar membranes assessed as inhibition of CP55,940-induced [35S]GTPgammaS binding after 60 mins; type: functional, cell membranes, Cerebellum, Membrane
Chain of Cannabinoid receptor 1 (Mus musculus, UniProt P47746) (P47746 whole entry): as the sequence (P47746 whole entry, looked up) above
Method in brief: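 They were preincubated 10 min with adenosine deaminase (3 U/ml) in buffer containing 1 mg/ml BSA, then incubated 60 min at 30 °C with 30 µM GDP, 0.1 nM [35S]GTPγS, 100 nM CP55,940 and compound (0.1% DMSO). Nonspecific binding was measured with 30 µM GTPγS. Read-out was filtration.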

Emax (Cannabinoid receptor 2 [1]) | Emax at 10 µM (Cannabinoid receptor 1 [2]) | Imax (Cannabinoid receptor 2 [4]) | Compound | other results
< 10% | 9% |  | O=C(Nc1ccc(Cl)cc1)Nc1cccc(-c2cncnc2)c1 | pIC50 (Cannabinoid receptor 2 [3]): 5.47
< 10% | 4% | < 50% | CC(C)(C)c1ccc(-c2cccc(NC(=O)Nc3ccc(Cl)cc3)c2)cc1 | 
< 10% | 10% | < 50% | O=C(Nc1ccc(Cl)cc1)Nc1cccc(-c2ccc3c(c2)OCO3)c1 | 
< 10% | 9% |  | O=C(Nc1ccc(Cl)cc1)Nc1cccc(-c2ccc(F)cc2)c1 | t1/2 (Liver [5]): > 300 min; inhibition (Cannabinoid receptor 1 [6]): Active; inhibition [7]: Dose-dependent effect; Activity [8]: 215%; Activity (Rattus norvegicus [9]): Active; pIC50 (Cannabinoid receptor 2 [3]): < 5.00; CLH (Liver [10]): < 4.6 µL/min/mg
< 10% | 5% | < 50% | O=C(Nc1ccc(Cl)cc1)Nc1cccc(-c2ccc3ccccc3n2)c1 | 
< 10% | 10% | < 50% | O=C(Nc1ccc(Cl)cc1)Nc1cccc(-c2cccc(O)c2)c1 | 
< 10% | 1% | < 50% | O=C(Nc1ccc(Cl)cc1)Nc1cccc(-c2ccc3occc3c2)c1 | 
< 10% |  | < 50% | Cc1cccc(-c2cccc(NC(=O)Nc3ccc(Cl)cc3)c2)c1 | 
< 10% | 9% | < 50% | O=C(Nc1ccc(Cl)cc1)Nc1cccc(-c2ccccn2)c1 | 
< 10% | 3% | < 50% | Cc1ccnc(-c2cccc(NC(=O)Nc3ccc(Cl)cc3)c2)c1 | 
< 10% | 1% | < 50% | O=C(Nc1ccc(Cl)cc1)Nc1cccc(-c2cccc(-c3ccccc3)c2)c1 | 
< 10% | 0% | < 50% | O=C(Nc1ccc(Cl)cc1)Nc1cccc(-c2ccc3c(c2)Cc2ccccc2-3)c1 | 
< 10% | 20% |  | O=C(Nc1ccc(Cl)cc1)Nc1cccc(-c2ccc(Cl)c(Cl)c2)c1 | pIC50 (Cannabinoid receptor 2 [3]): < 5.00
< 10% | 13% | < 50% | O=C(Nc1ccc(Cl)cc1)Nc1cccc(-c2ccc(C(=O)c3ccccc3)cc2)c1 | 
< 10% | 5% | < 50% | O=C(Nc1ccc(Cl)cc1)Nc1cccc(-c2ccccc2)c1 | 
< 10% | 10% | < 50% | CC(C)(C)c1cc(-c2cccc(NC(=O)Nc3ccc(Cl)cc3)c2)cc(C(C)(C)C)c1 | 
< 10% | 6% |  | Cc1ccccc1-c1cccc(NC(=O)Nc2ccc(Cl)cc2)c1 | pIC50 (Cannabinoid receptor 2 [3]): < 5.00
< 10% | 34% | < 50% | O=C(Nc1ccc(Cl)cc1)Nc1cccc(-c2cccnc2)c1 | 
< 10% | 23% | < 50% | COc1cc(-c2cccc(NC(=O)Nc3ccc(Cl)cc3)c2)ccn1 | 
< 10% | 17% | < 50% | O=C(Nc1ccc(Cl)cc1)Nc1cccc(-c2c(Cl)cccc2Cl)c1 | 
< 10% | 21% | < 50% | O=C(Nc1ccc(Cl)cc1)Nc1cccc(-c2ccc(Cl)cc2)c1 | 
< 10% | 7% | < 50% | O=C(Nc1ccc(Cl)cc1)Nc1cccc(-c2ccc3ccccc3c2)c1 | 
< 10% | 3% |  | O=C(Nc1ccc(Cl)cc1)Nc1cccc(-c2cnc3ccccc3c2)c1 | pIC50 (Cannabinoid receptor 2 [3]): 5.39
< 10% | 2% | < 50% | COc1cccc(-c2cccc(NC(=O)Nc3ccc(Cl)cc3)c2)n1 | 
< 10% | 15% | < 50% | O=C(Nc1ccc(Cl)cc1)Nc1cccc(-c2ccncc2)c1 | t1/2 (Liver [5]): 41.9 min; CLH (Liver [10]): 33.1 µL/min/mg
< 10% | 0% | < 50% | O=C(Nc1ccc(Cl)cc1)Nc1cccc(-c2ccc(-c3ccccc3)cc2)c1 | pIC50 (Cannabinoid receptor 1 [14]): < 5.00
< 10% | 16% | < 50% | O=C(Nc1ccc(Cl)cc1)Nc1cccc(-c2cc(Cl)cc(Cl)c2)c1 | 
< 10% | 13% | < 50% | COc1cccc(-c2cccc(NC(=O)Nc3ccc(Cl)cc3)c2)c1 | 
< 10% | 9% | < 50% | O=C(Nc1ccc(Cl)cc1)Nc1cccc(-c2ccc(F)cc2F)c1 | 

Compound | Emax (Cannabinoid receptor 2 [1]) | Emax at 10 µM (Cannabinoid receptor 1 [2]) | Imax (Cannabinoid receptor 2 [4]) | other results
O=C(Nc1ccc(Cl)cc1)Nc1cccc(-c2cccc(N3CCCC3)n2)c1 | < 10% | 28% |  | half-life [11]: 13 to 13.4 min; pIC50 (Cannabinoid receptor 1 [12]): 7.13 to 7.38; pIC50 (Cannabinoid receptor 2 [3]): < 5.00; Activity (Rattus norvegicus [13]): Active; CLH (Liver [10]): 113.7 µL/min/mg
O=C(Nc1ccc(Cl)cc1)Nc1cccc(-c2cccc([N+](=O)[O-])c2)c1 | < 10% | 17% |  | pIC50 (Cannabinoid receptor 2 [3]): < 5.00
CC(C)Oc1cccc(-c2cccc(NC(=O)Nc3ccc(Cl)cc3)c2)c1 | < 10% |  | < 50% | 
